Converted amounts (≈) assume the structure as drawn.
Experiments:
Format in all cases: functional
Streptococcus pyogenes [1] = assay: Antibacterial activity against macrolide lincosamide- streptogramin B inducibly-resistant Streptococcus pyogenes by agar microdilution method
Outline: (§1)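 Agar microdilution MIC following NCCLS standards; strains taken from the Pliva Research Institute culture collection. Panel grouped by phenotype: erythromycin-susceptible, inducibly MLS-resistant (iMLS), constitutively MLSB-resistant and efflux-resistant (M). Azithromycin, telithromycin and cethromycin tested alongside as references. MIC reported in μg/mL.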

Streptococcus pneumoniae [2] = assay: Antibacterial activity against erythromycin-susceptible Streptococcus pneumoniae by agar microdilution method
Outline: (§2)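 Strains from an in-house culture collection (Pliva Research Institute). MIC determined by agar microdilution following NCCLS standards and reported in μg/mL. Erythromycin-susceptible strains are listed as Ery-S; the panel also includes inducibly resistant (iMLS), constitutively resistant (MLSB) and efflux-resistant (M) strains.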

Staphylococcus aureus [3] = assay: Antibacterial activity against macrolide lincosamide- streptogramin B inducibly-resistant Staphylococcus aureus by agar microdilution method; outline: as §1
Staphylococcus aureus [4] = assay: Antibacterial activity against erythromycin-susceptible Staphylococcus aureus by agar microdilution method; outline: as §2
Haemophilus influenzae = assay: Antibacterial activity against Haemophilus influenzae by agar microdilution method; outline: as §2
Staphylococcus aureus [5] = assay: Antibacterial activity against macrolide lincosamide- streptogramin B-resistant Staphylococcus aureus by agar microdilution method; outline: as §1
Streptococcus pyogenes [6] = assay: Antibacterial activity against erythromycin-susceptible Streptococcus pyogenes by agar microdilution method; outline: as §2
Streptococcus pneumoniae [7] = assay: Antibacterial activity against macrolide lincosamide- streptogramin B inducibly-resistant Streptococcus pneumoniae by agar microdilution method; outline: as §1
Streptococcus pyogenes [8] = assay: Antibacterial activity against efflux-resistant Streptococcus pyogenes by agar microdilution method; outline: as §1
Streptococcus pneumoniae [9] = assay: Antibacterial activity against efflux-resistant Streptococcus pneumoniae by agar microdilution method; outline: as §1

| SMILES | MIC (Streptococcus pyogenes [1]) | MIC (Streptococcus pneumoniae [2]) | MIC (Staphylococcus aureus [3]) | MIC (Staphylococcus aureus [4]) | MIC (Haemophilus influenzae) | MIC (Staphylococcus aureus [5]) | MIC (Streptococcus pyogenes [6]) | MIC (Streptococcus pneumoniae [7]) | MIC (Streptococcus pyogenes [8]) | MIC (Streptococcus pneumoniae [9]) |
| --- | --- | --- | --- | --- | --- | --- | --- | --- | --- | --- |
| CC[C@H]1OC(=O)[C@H](C)C(=O)[C@H](C)[C@@H](O[C@@H]2O[C@H](C)C[C@H](N(C)C)[C@H]2O)[C@](C)(OC)C[C@@H](C)C(=O)[C@H](C)[C@H]2C(N)C(=O)O[C@@]21C (stereo not given in full) | > 64 µg/mL | ≤ 0.125 µg/mL | 32 µg/mL (≈ 51.1 µM) | 1 µg/mL (≈ 1.6 µM) | > 64 µg/mL | > 64 µg/mL | 2 µg/mL (≈ 3.19 µM) | > 64 µg/mL | 8 µg/mL (≈ 12.8 µM) | 8 µg/mL (≈ 12.8 µM) |
| CC[C@H]1OC(=O)[C@H](C)C(=O)[C@H](C)[C@@H](O[C@@H]2O[C@H](C)C[C@H](N(C)C)[C@H]2O)[C@](C)(OC)C[C@@H](C)C(=O)[C@H](C)[C@H]2C(NC(=O)CCc3ccccc3)C(=O)O[C@@]21C (stereo not given in full) | 16 µg/mL (≈ 21.1 µM) | ≤ 0.125 µg/mL | 8 µg/mL (≈ 10.5 µM) | 4 µg/mL (≈ 5.27 µM) | 16 µg/mL (≈ 21.1 µM) | > 64 µg/mL | 0.5 µg/mL (≈ 0.659 µM) | 16 µg/mL (≈ 21.1 µM) | 8 µg/mL (≈ 10.5 µM) | 4 µg/mL (≈ 5.27 µM) |
| CC[C@H]1OC(=O)[C@H](C)C(=O)[C@H](C)[C@@H](O[C@@H]2O[C@H](C)C[C@H](N(C)C)[C@H]2O)[C@](C)(OC)C[C@@H](C)C(=O)[C@H](C)[C@H]2C(NC(=O)CCc3ccncc3)C(=O)O[C@@]21C (stereo not given in full) | 2 µg/mL (≈ 2.63 µM) | ≤ 0.125 µg/mL | 8 µg/mL (≈ 10.5 µM) | 4 µg/mL (≈ 5.26 µM) | 2 µg/mL (≈ 2.63 µM) | > 64 µg/mL | ≤ 0.125 µg/mL | 16 µg/mL (≈ 21.1 µM) | 2 µg/mL (≈ 2.63 µM) | 8 µg/mL (≈ 10.5 µM) |
| CC[C@H]1OC(=O)[C@H](C)C(=O)[C@H](C)[C@@H](O[C@@H]2O[C@H](C)C[C@H](N(C)C)[C@H]2O)[C@](C)(OC)C[C@@H](C)C(=O)[C@H](C)[C@H]2C(NC(=O)CCc3cccnc3)C(=O)O[C@@]21C (stereo not given in full) | 4 µg/mL (≈ 5.26 µM) | ≤ 0.125 µg/mL | 4 µg/mL (≈ 5.26 µM) | 2 µg/mL (≈ 2.63 µM) | 8 µg/mL (≈ 10.5 µM) | > 64 µg/mL | ≤ 0.125 µg/mL | 4 µg/mL (≈ 5.26 µM) | 2 µg/mL (≈ 2.63 µM) | 2 µg/mL (≈ 2.63 µM) |
| CC[C@H]1OC(=O)[C@H](C)C(=O)[C@H](C)[C@@H](O[C@@H]2O[C@H](C)C[C@H](N(C)C)[C@H]2O)[C@](C)(OC)C[C@@H](C)C(=O)[C@H](C)[C@H]2C(NC(=O)CCc3ccccn3)C(=O)O[C@@]21C (stereo not given in full) | 32 µg/mL (≈ 42.1 µM) | ≤ 0.125 µg/mL | 4 µg/mL (≈ 5.26 µM) | 4 µg/mL (≈ 5.26 µM) | 16 µg/mL (≈ 21.1 µM) | > 64 µg/mL | ≤ 0.125 µg/mL | 2 µg/mL (≈ 2.63 µM) | 4 µg/mL (≈ 5.26 µM) | 2 µg/mL (≈ 2.63 µM) |
| CC[C@H]1OC(=O)[C@H](C)C(=O)[C@H](C)[C@@H](O[C@@H]2O[C@H](C)C[C@H](N(C)C)[C@H]2O)[C@](C)(OC)C[C@@H](C)C(=O)[C@H](C)[C@H]2C(NC(=O)CCc3ccc4ccccc4c3)C(=O)O[C@@]21C (stereo not given in full) | 4 µg/mL (≈ 4.94 µM) | ≤ 0.125 µg/mL | 1 µg/mL (≈ 1.24 µM) | 1 µg/mL (≈ 1.24 µM) | 2 µg/mL (≈ 2.47 µM) | > 64 µg/mL | ≤ 0.125 µg/mL | 2 µg/mL (≈ 2.47 µM) | 8 µg/mL (≈ 9.89 µM) | 2 µg/mL (≈ 2.47 µM) |
| CC[C@H]1OC(=O)[C@H](C)C(=O)[C@H](C)[C@@H](O[C@@H]2O[C@H](C)C[C@H](N(C)C)[C@H]2O)[C@](C)(OC)C[C@@H](C)C(=O)[C@H](C)[C@H]2C(NC(=O)CCc3cnc4ccccc4c3)C(=O)O[C@@]21C (stereo not given in full) | 1 µg/mL (≈ 1.23 µM) | ≤ 0.125 µg/mL | 1 µg/mL (≈ 1.23 µM) | 1 µg/mL (≈ 1.23 µM) | 4 µg/mL (≈ 4.94 µM) | > 64 µg/mL | ≤ 0.125 µg/mL | 1 µg/mL (≈ 1.23 µM) | 2 µg/mL (≈ 2.47 µM) | 0.5 µg/mL (≈ 0.617 µM) |
| CC[C@H]1OC(=O)[C@H](C)C(=O)[C@H](C)[C@@H](O[C@@H]2O[C@H](C)C[C@H](N(C)C)[C@H]2O)[C@](C)(OC)C[C@@H](C)C(=O)[C@H](C)[C@H]2C(NC(=O)CCc3cnc4c(OC)cccc4c3)C(=O)O[C@@]21C (stereo not given in full) | 0.5 µg/mL (≈ 0.595 µM) | ≤ 0.125 µg/mL | 1 µg/mL (≈ 1.19 µM) | 0.5 µg/mL (≈ 0.595 µM) | 1 µg/mL (≈ 1.19 µM) | > 64 µg/mL | ≤ 0.125 µg/mL | 0.25 µg/mL (≈ 0.298 µM) | 0.25 µg/mL (≈ 0.298 µM) | 0.25 µg/mL (≈ 0.298 µM) |
| CC[C@H]1OC(=O)[C@H](C)C(=O)[C@H](C)[C@@H](O[C@@H]2O[C@H](C)C[C@H](N(C)C)[C@H]2O)[C@](C)(OC)C[C@@H](C)C(=O)[C@H](C)[C@H]2C(NC(=O)CCc3cnc4ccc(OC)cc4c3)C(=O)O[C@@]21C (stereo not given in full) | 0.25 µg/mL (≈ 0.298 µM) | ≤ 0.125 µg/mL | 1 µg/mL (≈ 1.19 µM) | 2 µg/mL (≈ 2.38 µM) | 1 µg/mL (≈ 1.19 µM) | > 64 µg/mL | ≤ 0.125 µg/mL | 0.5 µg/mL (≈ 0.595 µM) | 0.5 µg/mL (≈ 0.595 µM) | 0.5 µg/mL (≈ 0.595 µM) |
